Measurements: PMC7453566 (ACS Central Science, 2020)
Structures can show the parent of a compound that is named as a salt.

How the values were obtained:
[1] = test system: citrate concentration in INS-1 cells; assay: Citrate quantification with Citron1 in INS-1 cells treated with glucose or BTC; assay type: cell-based, rat
In short: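 INS-1 cells express the direct-response citrate biosensor in the cytosol or in mitochondria and are imaged in Krebs-Ringer buffer, with 20 mM glucose then 2 mM test compound, or test compound without glucose. Concentrations are read from in situ titration curves in digitonin-permeabilized cells (cytosol n = 62, mitochondria n = 34 cells). Each value is the average of triplicates; s.e.m. is given.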

[2] = test system: citrate concentration in HeLa cells; assay: Imaging of glucose- or drug-induced citrate concentration changes in HeLa cells; assay type: cell-based
[3] = target: CF98; assay type: binding; details: read-out: Kd (CF98)
[4] = test system: Citron1; assay type: cell-based, HeLa; details: read-out: in situ Kd (Citron1); n = 128
In short: (§1)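 HeLa cells (ATCC CCL-2) express the biosensor from a CMV promoter, untargeted (cytoplasmic/nuclear). Cells are imaged, permeabilized with digitonin, then titrated stepwise with citrate (0.1 to ∼20 mM) in the imaging buffer, allowing at least 250 s per step. The mean response versus citrate gives the in situ calibration curve, from 128 cells or 26 cells; s.e.m. is given.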

[5] = test system: Citroff1; assay type: cell-based, HeLa; details: read-out: in situ Kd (Citroff1); n = 26
In short: as §1

[6] = test system: citrate concentration in INS-1 cells; details: stimulatory glucose; cited from earlier work

O=C(O)c1cccc(C(=O)O)c1C(=O)O [BTC, 1,2,3-benzenetricarboxylate]
citrate concentration, following increase ([1]; 2 mM BTC after glucose addition): ~18 mM | citrate concentration, pronounced decrease after treatment ([1]; 2 mM BTC after glucose addition, from ∼25 mM): ~10 mM | citrate concentration after treatment ([1]; 2 mM BTC in the absence of glucose, from ∼3 mM): less than 2 mM

N#C/C(=C\c1cn(-c2ccccc2)c2ccccc12)C(=O)O [UK-5099, reference compound]
subsequent change of Citron1 fluorescence ([2]; HeLa mitochondria, 25 μM): sustained decrease | transient increase of Citron1 fluorescence ([2]; HeLa mitochondria, 25 μM, likely DMSO artifact per authors): 20%

O=C(O)CC(O)(CC(=O)O)C(=O)O [citrate, citrate (2-hydroxypropane-1,2,3-tricarboxylate)]
Kd [3]: ~9 mM | Kd [4]: 5.7 mM | Kd [5]: 0.13 mM

OC[C@H]1OC(O)[C@H](O)[C@@H](O)[C@@H]1O (stereo partly drawn) [glucose]
cytosolic citrate concentration change upon glucose addition ([2]; HeLa cells starved 0.5–1 h, 20 mM glucose): substantially increased | mitochondrial citrate change upon glucose addition ([2]; HeLa cells starved 0.5–1 h, mitochondria-localized Citron1): initial transient decrease followed by a slower increase | cytosolic and mitochondrial citrate concentration after treatment ([1]; 20 mM glucose, Krebs-Ringer buffer): ~25 mM | fold increase in the concentration of citrate [6]: ~8 fold
